According to ChEMBL document CHEMBL3994646, “Structure-based design and SAR development of 5,6-dihydroimidazolo[1,5-f]pteridine derivatives as novel Polo-like kinase-1 inhibitors” (Bioorg Med Chem Lett, 2017):
One block for each compound: values may come before it.

What was measured:
HT-29 [1] = experiment: Antiproliferative activity against human HT-29 cells after 72 hrs by CellTiter-Glo assay; settings: HT-29, 72 h
hERG (KCNH2) = hERG (KCNH2) (Homo sapiens, UniProt Q12809); experiment: Inhibition of human ERG at 10 uM relative to control
[2] = Inhibition of CYP450 (unknown origin); type: ADME; settings: human
[3] = Oral bioavailability in rat; type: ADME, organism-based; settings: in vivo
How it was run: (§1)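 Rats dosed at about 1.0 mg/kg IV in 30% β-cyclodextrin in 0.05 M MSA, pH 3, and about 5.0 mg/kg orally in 0.5% methylcellulose. Clearance from the IV arm; oral bioavailability from comparison of the two routes.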

Cytochrome P450 3A4 = Cytochrome P450 3A4 (Homo sapiens, UniProt P08684); experiment: Inhibition of CYP3A4 (unknown origin); type: ADME
[4] = Clearance in rat; type: ADME; settings: in vivo; how it was run: as §1
Cytochrome P450 2C8 = target: T1, Cytochrome P450 2C8 (Homo sapiens, UniProt P10632); experiment: Inhibition of CYP2C8 (unknown origin); type: ADME
T1 sequence (P10632 whole entry): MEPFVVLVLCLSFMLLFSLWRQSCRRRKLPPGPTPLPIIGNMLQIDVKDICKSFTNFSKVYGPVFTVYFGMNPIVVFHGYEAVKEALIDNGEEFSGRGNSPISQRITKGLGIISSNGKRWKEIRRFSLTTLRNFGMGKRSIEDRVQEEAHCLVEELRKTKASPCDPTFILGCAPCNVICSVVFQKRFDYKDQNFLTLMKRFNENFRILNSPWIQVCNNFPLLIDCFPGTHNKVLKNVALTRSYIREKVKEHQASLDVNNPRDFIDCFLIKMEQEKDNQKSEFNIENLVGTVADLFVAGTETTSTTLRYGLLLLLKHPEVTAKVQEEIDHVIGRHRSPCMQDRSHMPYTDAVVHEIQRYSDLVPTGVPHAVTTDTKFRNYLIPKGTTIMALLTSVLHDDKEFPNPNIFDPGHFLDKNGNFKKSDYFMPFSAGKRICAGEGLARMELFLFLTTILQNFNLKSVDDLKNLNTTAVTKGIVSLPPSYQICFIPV

[5] = Volume of distribution at steady state in mouse at 1 mg/kg, iv; type: ADME, organism-based; settings: in vivo, read-out: Vdss
How it was run: (§2)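 Female mice dosed intravenously at 1 mg/kg. Plasma concentration–time data used to derive Cmax, T1/2, MRT, AUC0-t, extrapolated AUC, clearance and steady-state volume of distribution.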

Mus musculus [6] = experiment: Bioavailability in mouse at 5 mg/kg, po; settings: in vivo
[7] = Cmax in mouse at 5 mg/kg, po; type: ADME, organism-based; set-up: dose 5 mg/kg, route oral; settings: in vivo
How it was run: (§3)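 Female mice given 5 mg/kg orally. Oral exposure (Cmax, Tmax, T1/2, MRT, AUC0-t, extrapolated AUC) measured, and bioavailability taken relative to the 1 mg/kg IV arm.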

[8] = Mean residence time in mouse at 5 mg/kg, po; type: ADME, organism-based; settings: in vivo; how it was run: as §3
Mus musculus [9] = experiment: Toxicity in mouse xenografted with human HT-29 cells assessed as body weight loss at 45 mg/kg, iv 1/time/week x 1 cycle relative to control; type: organism-based; settings: in vivo
How it was run: (§4)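 Mice bearing HT-29 xenografts given 45 mg/kg IV once weekly for one cycle. Efficacy expressed as tumour T/C (%) versus control; tolerability as percent body weight loss.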

[10] = Cmax in mouse at 1 mg/kg, iv; type: ADME, organism-based; set-up: dose 1 mg/kg, route intravenous; settings: in vivo; how it was run: as §2
[11] = Half life in mouse at 5 mg/kg, po; type: ADME, organism-based; settings: in vivo; how it was run: as §3
[12] = Mean residence time in mouse at 1 mg/kg, iv; type: ADME, organism-based; settings: in vivo; how it was run: as §2
[13] = Oral bioavailability in mouse at 5 mg/kg; type: ADME, organism-based; settings: in vivo; how it was run: as §3
[14] = AUC (0 to t) in mouse at 1 mg/kg, iv; type: ADME, organism-based; settings: in vivo; how it was run: as §2
[15] = Tmax in mouse at 5 mg/kg, po; type: ADME, organism-based; settings: in vivo; how it was run: as §3
HT-29 [16] = experiment: Antitumor activity against human HT-29 cells xenografted in mouse assessed as tumor growth inhibition at 45 mg/kg, iv 1/time/week x 1 cycle relative to control; type: functional; how it was run: as §4
[17] = AUCextrapolated in mouse at 5 mg/kg, po; type: ADME, organism-based; settings: in vivo; how it was run: as §3
[18] = AUCextrapolated in mouse at 1 mg/kg, iv; type: ADME, organism-based; settings: in vivo; how it was run: as §2
[19] = Clearance in mouse at 1 mg/kg, iv; type: ADME, organism-based; settings: in vivo; how it was run: as §2
[20] = AUC (0 to t) in mouse at 5 mg/kg, po; type: ADME, organism-based; settings: in vivo; how it was run: as §3
[21] = Half life in mouse at 1 mg/kg, iv; type: ADME, organism-based; settings: in vivo; how it was run: as §2

Chain of Cytochrome P450 3A4 (P08684 whole entry): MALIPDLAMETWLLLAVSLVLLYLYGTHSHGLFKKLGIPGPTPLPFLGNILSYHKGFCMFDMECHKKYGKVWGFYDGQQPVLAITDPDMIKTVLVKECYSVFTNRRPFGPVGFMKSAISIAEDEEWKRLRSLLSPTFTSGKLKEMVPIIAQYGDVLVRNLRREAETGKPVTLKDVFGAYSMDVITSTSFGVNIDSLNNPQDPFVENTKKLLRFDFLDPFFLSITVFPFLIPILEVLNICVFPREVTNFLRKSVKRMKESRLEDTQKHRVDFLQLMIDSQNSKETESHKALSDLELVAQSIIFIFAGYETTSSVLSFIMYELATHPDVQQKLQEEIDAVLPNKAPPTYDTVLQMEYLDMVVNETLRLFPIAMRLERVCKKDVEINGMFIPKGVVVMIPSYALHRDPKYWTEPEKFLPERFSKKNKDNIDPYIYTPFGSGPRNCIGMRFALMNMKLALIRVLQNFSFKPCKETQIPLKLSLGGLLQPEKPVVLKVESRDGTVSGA
Chain of hERG (KCNH2) (Q12809 whole entry): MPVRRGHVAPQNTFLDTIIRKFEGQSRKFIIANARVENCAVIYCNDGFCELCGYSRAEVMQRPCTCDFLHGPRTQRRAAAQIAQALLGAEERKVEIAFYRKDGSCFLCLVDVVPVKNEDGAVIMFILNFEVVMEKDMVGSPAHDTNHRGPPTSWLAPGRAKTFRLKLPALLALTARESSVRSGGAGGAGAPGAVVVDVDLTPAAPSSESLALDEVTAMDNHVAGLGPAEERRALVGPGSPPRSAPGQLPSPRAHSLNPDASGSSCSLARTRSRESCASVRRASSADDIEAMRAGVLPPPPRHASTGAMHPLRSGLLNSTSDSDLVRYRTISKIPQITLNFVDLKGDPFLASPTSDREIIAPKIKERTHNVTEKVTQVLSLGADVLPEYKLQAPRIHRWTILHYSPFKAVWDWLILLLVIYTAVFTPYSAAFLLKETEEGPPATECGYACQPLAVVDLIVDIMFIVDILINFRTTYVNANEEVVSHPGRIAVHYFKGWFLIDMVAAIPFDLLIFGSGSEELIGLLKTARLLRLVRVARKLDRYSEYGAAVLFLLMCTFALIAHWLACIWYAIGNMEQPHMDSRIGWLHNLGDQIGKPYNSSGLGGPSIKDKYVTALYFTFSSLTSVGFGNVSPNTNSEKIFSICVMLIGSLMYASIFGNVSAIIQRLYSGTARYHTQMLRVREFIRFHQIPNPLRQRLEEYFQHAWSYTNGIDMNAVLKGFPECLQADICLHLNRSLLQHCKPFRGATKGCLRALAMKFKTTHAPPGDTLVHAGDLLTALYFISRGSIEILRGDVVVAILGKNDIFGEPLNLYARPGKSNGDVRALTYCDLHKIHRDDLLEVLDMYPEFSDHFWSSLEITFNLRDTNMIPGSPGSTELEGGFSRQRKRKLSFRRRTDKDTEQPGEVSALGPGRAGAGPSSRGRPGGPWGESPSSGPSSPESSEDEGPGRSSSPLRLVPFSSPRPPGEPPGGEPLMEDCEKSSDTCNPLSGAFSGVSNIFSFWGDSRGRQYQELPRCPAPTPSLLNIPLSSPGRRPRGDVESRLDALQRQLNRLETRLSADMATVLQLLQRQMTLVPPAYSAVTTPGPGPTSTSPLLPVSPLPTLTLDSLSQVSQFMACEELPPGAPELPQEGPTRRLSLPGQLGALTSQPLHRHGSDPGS

EC50 (HT-29 [1]): 20 nM
Compound: CC[C@@H]1c2c(C(N)=O)ncn2-c2cnc(Nc3ccc(C(=O)NC4CCN(C)CC4)cc3OC)nc2N1C1CCCC1

EC50 (HT-29 [1]): 3 nM
inhibition (INH) [2]: Not Active
Compound: CC[C@@H]1c2c(C#N)ncn2-c2cnc(Nc3cc(F)c(C(=O)NC4CCN(CC)CC4)cc3OC)nc2N1C(C)C
inhibition at 10 µM (hERG (KCNH2)): 37%

EC50 (HT-29 [1]): 60 nM
Compound: CC[C@@H]1c2c(C(=O)N(C)O)ncn2-c2cnc(Nc3ccc(C(=O)NC4CCN(C)CC4)cc3OC)nc2N1C1CCCC1

bioavailability [3]: 0%
EC50 (HT-29 [1]): 2.7 to 3 nM
IC50 (Cytochrome P450 3A4): < 10000 nM
clearance [4]: 76 mL/min/kg
Compound: CC[C@@H]1c2c(C#N)ncn2-c2cnc(Nc3ccc(C(=O)NC4CCN(C)CC4)cc3OC)nc2N1C1CCCC1

bioavailability [3]: 47%
EC50 (HT-29 [1]): 4 nM
inhibition (INH) [2]: Not Active
Compound: CC[C@@H]1c2c(C#N)ncn2-c2cnc(Nc3cc(F)c(C(=O)NC4CCN(C)CC4)cc3OC)nc2N1C(C)C

bioavailability [3]: 49%
IC50 (Cytochrome P450 2C8): < 10000 nM
EC50 (HT-29 [1]): 1 nM
IC50 (Cytochrome P450 3A4): < 10000 nM
clearance [4]: 28 mL/min/kg
Compound: CC[C@@H]1c2c(C#N)ncn2-c2cnc(Nc3cc(F)c(C(=O)NC4CCN(C)CC4)cc3OC)nc2N1C1CCCC1

EC50 (HT-29 [1]): 100 nM
Compound: CCNC(=O)c1ncn2c1[C@@H](CC)N(C1CCCC1)c1nc(Nc3ccc(C(=O)NC4CCN(C)CC4)cc3OC)ncc1-2

EC50 (HT-29 [1]): 9 nM
Compound: CCOC(=O)c1ncn2c1[C@@H](CC)N(C1CCCC1)c1nc(Nc3ccc(C(=O)NC4CCN(C)CC4)cc3OC)ncc1-2

IC50 (Cytochrome P450 2C8): < 10000 nM
EC50 (HT-29 [1]): 2 nM
IC50 (Cytochrome P450 3A4): < 10000 nM
Compound: CC[C@@H]1c2c(C#N)ncn2-c2cnc(Nc3cc(F)c(C(=O)NC4CCN(C)CC4)cc3OC)nc2N1C1CCCCC1

bioavailability [3]: 0.5%
EC50 (HT-29 [1]): 6 nM
inhibition (INH) [2]: Not Active
Compound: CC[C@@H]1c2c(C#N)ncn2-c2cnc(Nc3ccc(C(=O)NC4CCN(C)CC4)cc3OC)nc2N1C(C)C

EC50 (HT-29 [1]): 400 nM
Compound: CC[C@@H]1c2c(C(=O)O)ncn2-c2cnc(Nc3ccc(C(=O)NC4CCN(C)CC4)cc3OC)nc2N1C1CCCC1

bioavailability [3]: 100%
Vd [5]: 8.9 L/kg
F (Mus musculus [6]): 100%
Cmax [7]: 354 ng/mL
MRT [8]: 13 h
Cmax [10]: 258 ng/mL
EC50 (HT-29 [1]): 22 nM
half-life [11]: 8.5 h
MRT [12]: 6.5 h
bioavailability [13]: 101%
AUC(0-t) [14]: 713 ng·h/mL
Tmax [15]: 4 h
AUC [17]: 4590 ng·h/mL
AUC [18]: 1010 ng·h/mL
clearance [19]: 22.7 mL/min/kg
inhibition (INH) [2]: Not Active
AUC(0-t) [20]: 3900 ng·h/mL
half-life [21]: 4.7 h
Compound: CC[C@@H]1c2c(C#N)ncn2-c2cnc(Nc3cc(F)c(C(=O)N[C@H]4CC[C@H](N5CCN(CC6CC6)CC5)CC4)cc3OC)nc2N1C(C)C
Activity (Mus musculus [9]): 5.5%
T/C (HT-29 [16]): 54.6%

EC50 (HT-29 [1]): 3 nM
inhibition (INH) [2]: Not Active
Compound: CC[C@@H]1c2c(C#N)ncn2-c2cnc(Nc3cc(F)c(C(=O)NC4CN(C)C4)cc3OC)nc2N1C(C)C

EC50 (HT-29 [1]): 30 nM
Compound: CC[C@@H]1c2c(CO)ncn2-c2cnc(Nc3ccc(C(=O)NC4CCN(C)CC4)cc3OC)nc2N1C1CCCC1
